Assay results taken from ChEMBL document CHEMBL1124534, “Synthesis, mechanism of action, and biological evaluation of mitosenes” (1989).
≈ marks a conversion by molar mass, not a printed value.

Tests used:
A204 = experiment: In vitro antitumor activity against A204 rhabdomyosarcoma tumor cell line was determined; format: functional; settings: Homo sapiens, read-out: ID50 (the source's name)
Outline: (§1)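 Cell growth inhibition in vitro measured by the PIT method, with mitomycin C as positive reference.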

WiDr = experiment: In vitro antitumor activity against WiDr colon carcinoma tumor cell line was determined; format: functional; settings: Homo sapiens, read-out: ID50 (the source's name); outline: as §1
L1210 = experiment: In vitro antitumor activity against L1210 lymphocytic leukemia tumor cell line was determined; format: functional; settings: Mus musculus, read-out: ID50 (the source's name)
Outline: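 Inhibition of L1210 leukemia colony formation in vitro, with mitomycin C as positive reference.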

Mus musculus [1] = experiment: Percent inhibition of compound (50 mg/Kg) was evaluated in vivo for antitumor activity against MAC 13 in female NMRI mice on day 2; format: functional
Outline: (§2)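 MAC 13 in female NMRI mice. Drugs were given in arachis oil BP by ip route on day 2 or day 29. % inhibition was derived from treated/untreated control tumor weight (volume); a negative value indicates stimulation.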

Mus musculus [2] = experiment: Ability of intraperitoneally administered compound (50 mg/kg/day) to inhibit growth of human tumor xenograft GXF 97 was assessed on day 21 tested in five mice; format: functional
Outline: (§3)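 GXF 97 human gastric xenograft grown subcutaneously in nude mice for 24 days, then randomized; dosing began 1 day later as ip injections on days 1-4. Groups had 4-5 mice. Tumor length and width were measured. %T/C = median relative tumor size of treated / median relative tumor size of controls.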

Mus musculus [3] = experiment: Percent T/C ([…]) for antitumor activity against P388 Leukemia in CD2 mice at fractioned dose treatment of 70 mg/kg; format: functional; settings: in the assay text read “single dose” for “fractioned dose”
Outline: (§4)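 Mouse P388 leukemia model. Drugs were given intraperitoneally, either as a single injection or once daily for 9 consecutive days (fractioned schedule). Outcomes were median survival time in days, %T/C, and % body weight change.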

Mus musculus [4] = experiment: Mean relative body weight change of treated / mean relative body weight change of control when compound (50 mg/kg/day) administered to inhibit growth of human tumor xenograft GXF 97 was reported at day 28 in mice; format: functional
Outline: (§5)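 GXF 97 xenograft grown subcutaneously in nude mice for 24 days, then randomized; ip dosing began 1 day later, given on days 1-4, with 4-5 mice per group. Read-out is mean relative body weight change of treated divided by mean relative body weight change of controls, in %.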

Mus musculus [5] = experiment: Compound (40 mg/Kg) was evaluated in vivo for antitumor activity against MAC 16 in female NMRI mice on day 12 and ratio of tumor weight of treated to that of control was determined; format: functional
Mus musculus [6] = experiment: Percent inhibition of compound (50 mg/Kg) was evaluated in vivo for antitumor activity against MAC 13 in female NMRI mice on day 29; format: functional; outline: as §2
Mus musculus [7] = experiment: Ability of intraperitoneally administered compound (50 mg/kg/day) to inhibit growth of human tumor xenograft GXF 97 was assessed on day 14 tested in five mice; format: functional; outline: as §3
Mus musculus [8] = experiment: Percent T/C ([…]) for antitumor activity against P388 Leukemia in CD2 mice at a single dose treatment of 50 mg/Kg; format: functional
Outline: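 P388 leukemia mice given a single intraperitoneal injection. Median survival time (days) and body weight change were recorded. %T/C was derived from the survival of treated versus control mice.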

Mus musculus [9] = experiment: Compound (40 mg/Kg) was evaluated in vivo for antitumor activity against MAC 16 in female NMRI mice on day 4 and ratio of tumor weight of treated to that of control was determined; format: functional
Mus musculus [10] = experiment: Body wieght treated/body weight untreated controls of compound (40 mg/Kg) was evaluated in vivo for antitumor activity against MAC 16 in female NMRI mice on day 4; format: functional
Mus musculus [11] = experiment: Mean relative body weight change of treated / mean relative body weight change of control when compound (50 mg/kg/day) administered to inhibit growth of human tumor xenograft GXF 97 was reported at day 21 in mice; format: functional; outline: as §5
Mus musculus [12] = experiment: Mean relative body weight change of treated / mean relative body weight change of control when compound (50 mg/kg/day) administered to inhibit growth of human tumor xenograft GXF 97 was reported at day 14 in mice; format: functional; outline: as §5
Mus musculus [13] = experiment: Percent T/C ([…]) for antitumor activity against P388 Leukemia in CD2 mice at fractioned dose treatment of 18 mg/Kg; format: functional; outline: as §4
Mus musculus [14] = experiment: Compound (50 mg/Kg) was evaluated in vivo for antitumor activity against MAC 13 in female NMRI mice on day 29 and ratio of tumor weight of treated to that of control was determined
Mus musculus [15] = experiment: Ability of intraperitoneally administered compound (50 mg/kg/day) to inhibit growth of human tumor xenograft GXF 97 was assessed on day 28 tested in five mice; format: functional; outline: as §3
Mus musculus [16] = experiment: Median survival time in days for antitumor activity against P388 Leukemia in CD2 mice at fractioned dose treatment of 18 mg/Kg; format: functional
Outline: (§6)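 P388 leukemia-bearing mice were dosed intraperitoneally once daily for 9 consecutive days (fractioned schedule). The read-out was median survival time in days, reported alongside %T/C and % body weight change.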

Mus musculus [17] = experiment: Relative tumor size on day 28 was reported when compound (50 mg/kg/day) administered to inhibit growth of human tumor xenograft GXF 97 in mice tested after 28 days; format: functional
Outline: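 GXF 97 human gastric xenograft grown subcutaneously in nude mice for 24 days, then mice randomized; treatment began 1 day later. Fractioned ip injections on days 1-4, or single iv injection on day 1; 4-5 mice per group. Tumor size from length and width; relative tumor size (% of controls) read at day 28.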

Mus musculus [18] = experiment: Median survival time in days for antitumor activity against P388 Leukemia in CD2 mice at single dose treatment of 70 mg/kg
Mus musculus [19] = experiment: Percentage change in body weight [(day 6 - day 1)/ day 1] for antitumor activity against P388 Leukemia in CD2 mice at fractioned dose treatment of 25 mg/Kg; format: functional; outline: as §4
Mus musculus [20] = experiment: Percentage change in body weight [(day 6 - day 1)/ day 1] for antitumor activity against P388 Leukemia in CD2 mice at fractioned dose treatment of 18 mg/Kg; format: functional; outline: as §4
Mus musculus [21] = experiment: Percentage change in body weight [(day 6 - day 1)/ day 1] for antitumor activity against P388 Leukemia in CD2 mice at fractioned dose treatment of 70 mg/Kg; format: functional; settings: in the assay text read “single dose treatment” for “fractioned dose treatment”; outline: as §4
Mus musculus [22] = experiment: Percent T/C ([…]) for antitumor activity against P388 Leukemia in CD2 mice at fractioned dose treatment of 25 mg/Kg; format: functional; outline: as §4
Mus musculus [23] = experiment: Median survival time in days for antitumor activity against P388 Leukemia in CD2 mice at a single dose treatment of 50 mg/Kg; format: functional
Outline: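 P388 leukemia-bearing mice were given one intraperitoneal injection. The read-out was median survival time in days, reported alongside %T/C and % body weight change.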

Mus musculus [24] = experiment: Body wieght treated/body weight untreated controls of compound (40 mg/Kg) was evaluated in vivo for antitumor activity against MAC 16 in female NMRI mice on day 12; format: functional
Mus musculus [25] = experiment: Compound (50 mg/Kg) was evaluated in vivo for antitumor activity against MAC 13 in female NMRI mice on day 2 and ratio of tumor weight of treated to that of control was determined
Mus musculus [26] = experiment: Median survival time in days for antitumor activity against P388 Leukemia in CD2 mice at fractioned dose treatment of 25 mg/Kg; format: functional; outline: as §6
Mus musculus [27] = experiment: Percent change in body weight [(day 6 - day 1)/ day 1] when P388 Leukemic CD2 mice were treated with a compound (50 mg/Kg); format: functional

CCNC(=O)OCc1c2c(n3c1C(O)CC3)C(=O)C=C(OC)C2=O (stereo not given)
IC50 (A204): 0.001 mg/L (≈ 0.00299 µM)
IC50 (WiDr): 0.029 mg/L (≈ 0.0867 µM)
IC50 (L1210): 0.118 mg/L (≈ 0.353 µM)

CCNC(=O)OCc1c2c(n3c1C(O)CC3)C(=O)C(C)=C(OC)C2=O (stereo not given)
IC50 (A204): 0.001 mg/L (≈ 0.00287 µM)
IC50 (WiDr): 0.051 mg/L (≈ 0.146 µM)
IC50 (L1210): 0.206 mg/L (≈ 0.591 µM)

COC1=C(Br)C(=O)c2c(c(COC(C)=O)c3n2CCC3OC(C)=O)C1=O (stereo not given)
IC50 (A204): 0.479 mg/L (≈ 1.12 µM)
IC50 (WiDr): 0.492 mg/L (≈ 1.15 µM)
IC50 (L1210): 0.217 mg/L (≈ 0.509 µM)

CCCC(=O)OCc1c2c(n3c1C(OC(=O)CCC)CC3)C(=O)C(C)=C(OC)C2=O (stereo not given)
IC50 (A204): 0.021 mg/L (≈ 0.0503 µM)
IC50 (WiDr): 0.069 mg/L (≈ 0.165 µM)
IC50 (L1210): > 0.64 mg/L

COC1=C(Br)C(=O)c2c(c(COC(C)=O)c3n2CCCC3OC(C)=O)C1=O (stereo not given)
IC50 (A204): 4.14 mg/L (≈ 9.39 µM)
IC50 (WiDr): 6.49 mg/L (≈ 14.7 µM)
IC50 (L1210): 1.12 mg/L (≈ 2.54 µM)

COC1=CC(=O)c2c(c(CO)c3n2CCCC3O)C1=O (stereo not given)
IC50 (A204): 1.2 mg/L (≈ 4.31 µM)
IC50 (WiDr): 2.17 mg/L (≈ 7.83 µM)
IC50 (L1210): 1.33 mg/L (≈ 4.78 µM)

CCNC(=O)OCc1c2c(n3c1C(O)CCC3)C(=O)C=C(OC)C2=O (stereo not given)
IC50 (A204): < 0.1 mg/L
IC50 (WiDr): 0.18 mg/L (≈ 0.517 µM)
IC50 (L1210): 0.942 mg/L (≈ 2.7 µM)

COC1=C(C)C(=O)c2c(c(CO)c3n2CCC3O)C1=O (stereo not given)
I (Mus musculus [1]): 3%
T/C (Mus musculus [2]): 4.8%
T/C (Mus musculus [3]): 91%
BWC (Mus musculus [4]): 103.4%
T/C (Mus musculus [5]): 89%
I (Mus musculus [6]): -21%
T/C (Mus musculus [7]): 12.6%
T/C (Mus musculus [8]): 100%
T/C (Mus musculus [9]): 102%
BW (Mus musculus [10]): 118%
BWC (Mus musculus [11]): 107.2%
IC50 (A204): 0.641 mg/L (≈ 2.31 µM)
IC50 (WiDr): 1.33 mg/L (≈ 4.81 µM)
BWC (Mus musculus [12]): 103.8%
IC50 (L1210): 2.6 mg/L (≈ 9.39 µM)
T/C (Mus musculus [13]): 100%
T/C (Mus musculus [14]): 121%
T/C (Mus musculus [15]): 3.1%
MST (Mus musculus [16]): 11 days
Relative TS (Mus musculus [17]): 20.6%
MST (Mus musculus [18]): 10 days
BWC (Mus musculus [19]): 17.1%
BWC (Mus musculus [20]): 17.3%
BWC (Mus musculus [21]): -0.9%
T/C (Mus musculus [22]): 100%
MST (Mus musculus [23]): 11 days
BW (Mus musculus [24]): 93%
T/C (Mus musculus [25]): 97%
MST (Mus musculus [26]): 11 days
BWC (Mus musculus [27]): 2.5%

COC1=C(C)C(=O)c2c(c(COC(C)=O)c3n2CCCC3OC(C)=O)C1=O (stereo not given)
IC50 (A204): < 0.1 mg/L
IC50 (WiDr): 0.171 mg/L (≈ 0.456 µM)
IC50 (L1210): 1.54 mg/L (≈ 4.1 µM)

COC1=CC(=O)c2c(c(CO)c3n2CCC3O)C1=O (stereo not given)
IC50 (A204): 2.6 mg/L (≈ 9.87 µM)
IC50 (WiDr): 2.6 mg/L (≈ 9.87 µM)
IC50 (L1210): 1.15 mg/L (≈ 4.35 µM)

CCNC(=O)OCc1c2c(n3c1C(O)CCC3)C(=O)C(C)=C(OC)C2=O (stereo not given)
IC50 (A204): 0.05 mg/L (≈ 0.138 µM)
IC50 (WiDr): 0.251 mg/L (≈ 0.693 µM)
IC50 (L1210): 1.17 mg/L (≈ 3.22 µM)

CC(=O)OCc1c2c(n3c1C(OC(C)=O)CC3)C(=O)C(C)=C(N1CC1)C2=O (stereo not given)
IC50 (A204): 0.001 mg/L (≈ 0.00269 µM)
IC50 (WiDr): 0.02 mg/L (≈ 0.0537 µM)
IC50 (L1210): 0.166 mg/L (≈ 0.446 µM)

COC1=CC(=O)c2c(c(COC(C)=O)c3n2CCCC3OC(C)=O)C1=O (stereo not given)
IC50 (A204): 0.133 mg/L (≈ 0.368 µM)
IC50 (WiDr): 0.115 mg/L (≈ 0.318 µM)
IC50 (L1210): 0.582 mg/L (≈ 1.61 µM)

COC1=C(C)C(=O)c2c(c(CO)c3n2CCCC3O)C1=O (stereo not given)
IC50 (A204): 2.69 mg/L (≈ 9.23 µM)
IC50 (WiDr): 5.89 mg/L (≈ 20.2 µM)
IC50 (L1210): 3.72 mg/L (≈ 12.8 µM)

CCOC(=S)SCc1c2c(n3c1CCC3)C(=O)C(C)=C(OC)C2=O
IC50 (A204): 0.585 mg/L (≈ 1.6 µM)
IC50 (WiDr): 3.71 mg/L (≈ 10.1 µM)
IC50 (L1210): > 6.4 mg/L

COC1=CC(=O)c2c(c(COC(C)=O)c3n2CCCC3O)C1=O (stereo not given)
IC50 (A204): 0.115 mg/L (≈ 0.36 µM)
IC50 (WiDr): 0.287 mg/L (≈ 0.899 µM)
IC50 (L1210): 1.75 mg/L (≈ 5.49 µM)
